Source: ChEMBL document CHEMBL2034927, “Design, synthesis, anti-HIV evaluation and molecular modeling of piperidine-linked amino-triazine derivatives as potent non-nucleoside reverse transcriptase inhibitors” (Bioorg Med Chem, 2012)

Experiments:
[1] = Selectivity index, ratio of CC50 for human MT4 cells to EC50 for HIV1 RES056 harboring reverse transcriptase K103N/Y181C RT mutant; assay type: toxicity, cell-based; conditions: read-out: Ratio CC50/EC50
[2] = tested on: Human immunodeficiency virus 1; assay: Antiviral activity against HIV1 RES056 harboring reverse transcriptase K103N/Y181C mutant infected in human MT4 cells assessed as inhibition of virus-induced cytopathic effect after 5 days by MTT assay; assay type: functional, organism-based; conditions: Human immunodeficiency virus 1, RES056, MT4, 120 h
Summary of the method: (§1)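 MT-4 cells at 6 × 10⁵ cells/mL were infected with the double mutant HIV-1 RES056 (K103N+Y181C), with serial fivefold compound dilutions. After 5 days, viability was read by MTT at 540 and 690 nm, using the median OD of three wells. EC50 is 50% protection against virus-induced cytotoxicity, and CC50 is a 50% drop in OD540 of mock-infected cells. Fold resistance is the RES056 EC50 divided by the IIIB EC50.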

[3] = tested on: Human immunodeficiency virus 2; assay: Antiviral activity against HIV2 ROD infected in human MT4 cells assessed as inhibition of virus-induced cytopathic effect after 5 days by MTT assay; assay type: functional, organism-based; conditions: Human immunodeficiency virus 2, ISOLATE ROD, MT4, 120 h
Summary of the method: (§2)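 MT-4 cells spun 5 min at 1000 rpm, resuspended at 6 × 10⁵ cells/mL, then infected with HIV-1 IIIB or HIV-2 ROD at 100–300 CCID50. Test compounds were added as serial fivefold dilutions. After 5 days, viability was read by MTT reduction at 540 and 690 nm, using the median OD of three wells. EC50 is the concentration giving 50% protection against virus-induced cytotoxicity.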

[4] = Cytotoxicity against human MT4 cells after 5 days by MTT assay; assay type: cell-based
Summary of the method: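 MT-4 cells at 6 × 10⁵ cells/mL were mock-infected with culture medium and exposed to serial fivefold dilutions of compound. After 5 days, viability was measured by MTT reduction at 540 and 690 nm, using the median OD of three wells. CC50 is the concentration reducing OD540 of the mock-infected control by 50%.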

[5] = tested on: Human immunodeficiency virus 1; assay: Fold resistance, ratio of EC50 for HIV1 RES056 harboring reverse transcriptase K103N/Y181C RT mutant to EC50 for wild type HIV1 3B; assay type: functional; summary of the method: as §1
[6] = Selectivity index, ratio of CC50 for human MT4 cells to EC50 for wild type HIV1 3B; assay type: toxicity, cell-based; conditions: read-out: Ratio CC50/EC50
Summary of the method: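 HIV-1 IIIB stock at 100–300 CCID50 was added to MT-4 cells at 6 × 10⁵ cells/mL, with serial fivefold compound dilutions and mock-infected wells run in parallel. Viability was read by MTT at 540 and 690 nm after 5 days, using the median OD of three wells. EC50 is 50% protection from HIV-induced cytotoxicity, and CC50 is a 50% reduction of mock-infected OD540. SI is CC50/EC50.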

[7] = tested on: Human immunodeficiency virus 1; assay: Antiviral activity against HIV1 3B infected in human MT4 cells assessed as inhibition of virus-induced cytopathic effect after 5 days by MTT assay; assay type: functional, organism-based; conditions: Human immunodeficiency virus 1, 3B, MT4, 120 h; summary of the method: as §2

SMILES	selectivity ratio [1]	EC50 [2] [nM]	EC50 [3] [µM]	CC50 at 120 h [4] [µM]	Ratio EC50 [5]	selectivity ratio [6]	EC50 [7] [nM]
Cc1cc(C)c(Nc2nc(N)nc(NC3CCN(Cc4ccc(C(N)=O)cc4)CC3)n2)c(C)c1	22	3330	> 74.4	74.4	162.8	3640	20.4
CNc1nc(Nc2c(C)cc(C)cc2C)nc(NC2CCN(Cc3ccc(S(N)(=O)=O)cc3)CC2)n1	29	510	> 14.8	14.8	72.7	2120	6.99
CNc1nc(Nc2c(C)cc(C)cc2C)nc(NC2CCN(Cc3ccncc3)CC2)n1	47	550	> 25.8	25.8	76.4	3560	7.25
Cc1cc(C)c(Nc2nc(N)nc(NC3CCN(Cc4ccccc4)CC3)n2)c(C)c1	5	4930	> 23.6	23.6	481.3	2300	10.2
COc1nc(Nc2c(C)cc(C)cc2C)nc(NC2CCN(Cc3ccc(C(N)=O)cc3)CC2)n1	30	1110	> 33.4	33.4	128.3	3870	8.64
COc1nc(Nc2c(C)cc(C)cc2C)nc(NC2CCN(Cc3ccc(S(N)(=O)=O)cc3)CC2)n1	21	940	> 19.6	19.6	88.2	1850	10.6
CCOC(=O)c1ccc(CN2CCC(Nc3nc(NC)nc(Nc4c(C)cc(C)cc4C)n3)CC2)cc1	< 1	> 4950	> 4.95	4.95	>297	297	16.7
CCOC(=O)c1ccc(CN2CCC(Nc3nc(Nc4c(C)cc(C)cc4C)nc(OC)n3)CC2)cc1	< 1	> 8480	> 8.48	8.48	>576.6	577	14.7
Cc1cc(C)c(Nc2nc(N)nc(NC3CCN(Cc4ccncc4)CC3)n2)c(C)c1	21	970	> 20.1	20.1	198.8	4110	4.9
O=C1Nc2ccc(Cl)cc2[C@@](C#CC2CC2)(C(F)(F)F)O1 [EFAVIRENZ]	> 12	550		> 6.34	83.6	> 964	6.57
COc1nc(Nc2c(C)cc(C)cc2C)nc(NC2CCN(Cc3ccncc3)CC2)n1	21	1480	> 30.9	30.9	111.1	2320	13.3
CC(C)Nc1cccnc1N1CCN(C(=O)c2cc3cc(NS(C)(=O)=O)ccc3[nH]2)CC1.CS(=O)(=O)O [DELAVIRDINE MESYLATE]	≥ 1	> 36200		> 36.2	>1033.6	> 1030	35
CNc1nc(Nc2c(C)cc(C)cc2C)nc(NC2CCN(Cc3ccc(C(N)=O)cc3)CC2)n1	49	560	> 27.4	27.4	121.6	5940	4.61
Cc1cc(C)c(Nc2nc(N)nc(NC3CCN(Cc4ccc(S(N)(=O)=O)cc4)CC3)n2)c(C)c1	32	610	> 19.9	19.9	105.7	3450	5.75
Cc1cc(C)c(Nc2nc(N)nc(NC3CCN(Cc4ccc(C#N)cc4)CC3)n2)c(C)c1	< 1	> 3260	> 3.26	3.26	>575.8	576	5.66
CNc1nc(Nc2c(C)cc(C)cc2C)nc(NC2CCN(Cc3ccc(S(C)(=O)=O)cc3)CC2)n1	3	3330	> 9.64	9.64	549.8	1590	6.06
Cc1cc(C#N)cc(C)c1Oc1nc(Nc2ccc(C#N)cc2)nc(N)c1Br [ETRAVIRINE]	817				15.5		
Cc1cc(C)c(Nc2nc(N)nc(NC3CCN(Cc4ccc(S(C)(=O)=O)cc4)CC3)n2)c(C)c1	1	4920	> 5.06	5.06	887.5	911	5.55
Cc1cc(C)c(Nc2nc(N)nc(NC3CCN(Cc4ccc([N+](=O)[O-])cc4)CC3)n2)c(C)c1	< 1	> 3460	> 3.46	3.46	>439.1	439	7.87
CCOC(=O)c1ccc(CN2CCC(Nc3nc(N)nc(Nc4c(C)cc(C)cc4C)n3)CC2)cc1	< 1	> 5910	> 5.91	5.91	>511.6	512	11.6
Cc1cn([C@H]2C[C@H](N=[N+]=[N-])[C@@H](CO)O2)c(=O)[nH]c1=O [ZIDOVUDINE]	≥ 4400	10	0.007	≥ 49.8	1.9	≥ 8300	
Nc1ccn([C@H]2CC[C@@H](CO)O2)c(=O)n1 [ZALCITABINE]			1.67	> 94.7		> 68	1390
COc1nc(Nc2c(C)cc(C)cc2C)nc(NC2CCN(Cc3ccc(S(C)(=O)=O)cc3)CC2)n1	≤ 8	≥ 1590	> 13.5	13.5	>=133.3	1130	11.9
Cc1ccnc2c1NC(=O)c1cccnc1N2C1CC1 [NEVIRAPINE]	≥ 1	> 15000		> 15	>75	> 75	
